Assays:
Type in all cases: cell-based
HIV-1 NL4-3 Nanoluc-sec = conditions: for SI, selectivity index, calculated as CC50/EC50: CC50 (MT4) / EC50 (HIV-1 in MT4)
[1] = CytoTox-Glo cytotoxicity assay in MT4 cells; conditions: human
[2] = system: T cell latent HIV-1 model JLat-A2; assay: FACS analysis of GFP-expressing J-Lat; conditions: JLat-A2, 10 and 50 nM, 72 h
Method in brief: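 J-Lat (A2) latently infected cells at 1×10⁶ cells/well, incubated with test compounds at various concentrations, 37 °C, 72 h. GFP-expressing cells scored by flow cytometry.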

[3] = Cytotoxicity against U937 cell; conditions: human, U937 cells
Method in brief: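 Cells cultured 3 days with test compound over a concentration range. Viability read by CytoTox-Glo cytotoxicity assay per manufacturer's protocol, same method as for MT4 cells. CC50 taken as the concentration giving 50% reduction in cell viability.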

## CC1=C[C@@H]2C(=O)[C@]3(C=C(C)[C@H](O)[C@@]3(O)[C@@H]1OC(=O)c1ccccc1)[C@H](C)C[C@@H]1[C@H]2C1(C)C [Compound 1, 5-O-benzoyl-20-deoxyingenol]
HIV-1 NL4-3 Nanoluc-sec
  SI, selectivity index, calculated as CC50/EC50: >216

## CC1=C[C@@H]2C(=O)[C@]3(C=C(C)[C@H](OC(=O)c4ccccc4)[C@@]3(O)[C@@H]1O)[C@H](C)C[C@@H]1[C@H]2C1(C)C [Compound 2, 3-O-benzoyl-20-deoxyingenol]
HIV-1 NL4-3 Nanoluc-sec
  SI, selectivity index, calculated as CC50/EC50: >302

## CC(=O)O[C@H]1C(C)=C[C@]23C(=O)[C@@H](C=C(C)[C@@H](OC(=O)c4ccccc4)[C@]12O)[C@H]1[C@@H](C[C@H]3C)C1(C)C [Compound 3, kansuiphorin C]
HIV-1 NL4-3 Nanoluc-sec
  SI, selectivity index, calculated as CC50/EC50: >23

## CC(=O)OCC1=C[C@@H]2C(=O)[C@]3(C=C(C)[C@H](O)[C@@]3(O)[C@@H]1O)[C@H](C)C[C@@H]1[C@H]2C1(C)C [Compound 4, ingenol monoacetate]
HIV-1 NL4-3 Nanoluc-sec
  SI, selectivity index, calculated as CC50/EC50: >10

## CCCCCCCCCCCC(=O)O[C@@]12C[C@@H](C)[C@]34C=C(C)[C@H](OC(=O)C(C)C(C)C)[C@@]3(O)[C@H](O)C(CO)=C[C@H](C4=O)[C@@H]1C2(C)C (some centres unmarked) [Compound 5, 3-O-(2,3-dimethylbutanoyl)-13-O-dodecanoylingenol]
HIV-1 NL4-3 Nanoluc-sec
  SI, selectivity index, calculated as CC50/EC50: >7500

## C=C1[C@H](OC(=O)c2ccccc2)[C@H]2[C@@H](OC(C)=O)[C@](C)(O)[C@H](OC(C)=O)[C@]2(O)C(=O)[C@@H](C)[C@H]2O[C@@H]2C(C)(C)C(=O)[C@H](O)[C@H]1OC(=O)c1ccccc1 [Compound 7, kansuinin C]
HIV-1 NL4-3 Nanoluc-sec; jatrophane diterpenoids isolated from E3-fraction
  anti-HIV activity: no anti-HIV activity

## CCCCCCCCCCCC(=O)O[C@@]12C[C@@H](C)[C@]34C=C(C)[C@H](O)[C@@]3(O)[C@H](O)C(CO)=C[C@H](C4=O)[C@@H]1C2(C)C [Compound 11, 13-oxyingenol-13-dodecanoate]
HIV-1 NL4-3 Nanoluc-sec
  SI, selectivity index, calculated as CC50/EC50: >273

## COc1ccc(C(=O)O[C@H]2C(C)=C[C@]34C(=O)[C@@H](C=C(C)[C@@H](O)[C@]23O)[C@H]2[C@@H](C[C@H]4C)C2(C)C)cc1 [Compound 12a, 3-(p-Methoxybenzoyl)-20-deoxyingenol]
HIV-1 NL4-3 Nanoluc-sec
  SI, selectivity index, calculated as CC50/EC50: >64

## COc1ccc(C(=O)O[C@@H]2C(C)=C[C@@H]3C(=O)[C@]4(C=C(C)[C@H](O)[C@@]24O)[C@H](C)C[C@@H]2[C@H]3C2(C)C)cc1 [Compound 12b, 5-(p-methoxybenzoyl)-20-deoxyingenol]
HIV-1 NL4-3 Nanoluc-sec
  SI, selectivity index, calculated as CC50/EC50: >20

## CC1=C[C@@H]2C(=O)[C@]3(C=C(C)[C@H](OC(=O)/C=C/c4ccccc4)[C@@]3(O)[C@@H]1O)[C@H](C)C[C@@H]1[C@H]2C1(C)C [Compound 13a, 3-(trans-Cinnamoyl)-20-deoxyingenol]
HIV-1 NL4-3 Nanoluc-sec
  SI, selectivity index, calculated as CC50/EC50: >45

## CC1=C[C@@H]2C(=O)[C@]3(C=C(C)[C@H](O)[C@@]3(O)[C@@H]1OC(=O)/C=C/c1ccccc1)[C@H](C)C[C@@H]1[C@H]2C1(C)C [Compound 13b, 5-(trans-cinnamoyl)-20-deoxyingenol]
HIV-1 NL4-3 Nanoluc-sec
  SI, selectivity index, calculated as CC50/EC50: >22

## CC1=C[C@@H]2C(=O)[C@]3(C=C(C)[C@H](OC(=O)c4ccc5ccccc5c4)[C@@]3(O)[C@@H]1O)[C@H](C)C[C@@H]1[C@H]2C1(C)C [Compound 14a, 3-(2-Naphthoyl)-20-deoxyingenol]
HIV-1 NL4-3 Nanoluc-sec
  SI, selectivity index, calculated as CC50/EC50: >543

## C/C=C/C(=O)O[C@H]1C(C)=C[C@]23C(=O)[C@@H](C=C(C)[C@@H](O)[C@]12O)[C@H]1[C@@H](C[C@H]3C)C1(C)C [Compound 15a, 3-Crotonoyl-20-deoxyingenol]
HIV-1 NL4-3 Nanoluc-sec
  SI, selectivity index, calculated as CC50/EC50: >17

## C/C=C/C(=O)O[C@@H]1C(C)=C[C@@H]2C(=O)[C@]3(C=C(C)[C@H](O)[C@@]13O)[C@H](C)C[C@@H]1[C@H]2C1(C)C [Compound 15b, 5-crotonoyl-20-deoxyingenol]
HIV-1 NL4-3 Nanoluc-sec
  SI, selectivity index, calculated as CC50/EC50: >16

## C/C=C(\C)C(=O)O[C@H]1C(C)=C[C@]23C(=O)[C@@H](C=C(C)[C@@H](O)[C@]12O)[C@H]1[C@@H](C[C@H]3C)C1(C)C [Compound 16, 3-Tigloyl-20-deoxyingenol]
HIV-1 NL4-3 Nanoluc-sec
  SI, selectivity index, calculated as CC50/EC50: >46
[1]
  CC50 at 3 days: > 9.7 µM

## C/C=C(/C)C(=O)O[C@H]1C(C)=C[C@]23C(=O)[C@@H](C=C(C)[C@@H](O)[C@]12O)[C@H]1[C@@H](C[C@H]3C)C1(C)C [Compound 17, 3-angeloyl-20-deoxyingenol]
HIV-1 NL4-3 Nanoluc-sec
  SI, selectivity index, calculated as CC50/EC50: >22.8

## CCCCCCCC(=O)O[C@H]1C(C)=C[C@]23C(=O)[C@@H](C=C(C)[C@@H](O)[C@]12O)[C@H]1[C@@H](C[C@H]3C)C1(C)C [Compound 18, 3-Octanoyl-20-deoxyingenol]
HIV-1 NL4-3 Nanoluc-sec
  SI, selectivity index, calculated as CC50/EC50: >59.9

## C/C=C(/C)C(=O)O[C@H]1C(C)=C[C@]23C(=O)[C@@H](C=C(CO)[C@@H](O)[C@]12O)[C@H]1[C@@H](C[C@H]3C)C1(C)C [Compound 22, 3-Angeloylingenol]
HIV-1 NL4-3 Nanoluc-sec
  SI, selectivity index, calculated as CC50/EC50: >2067
[2]
  activation of green fluorescent protein (GFP) expression: comparable potency

## CC1=C[C@]23C(=O)[C@@H](C=C(CO)[C@@H](O)[C@]2(O)[C@H]1OC(=O)c1ccc2ccccc2c1)[C@H]1[C@@H](C[C@H]3C)C1(C)C [Compound 23, 3-(2-Naphthoyl)ingenol]
HIV-1 NL4-3 Nanoluc-sec
  SI, selectivity index, calculated as CC50/EC50: >6153
[3]
  CC50 at 3 days: > 2 µM
[2]
  activation of green fluorescent protein (GFP) expression: comparable potency

From article PMC6217806 (European journal of medicinal chemistry, 2018)
